Laboratory results from ChEMBL document CHEMBL5058577, “EUbOPEN Chemogenomics Library 2 (Multiplex)” (2022).

Test system: HEK-293T
Assay: Multiplex assay against HEK293T
Assay type: toxicity, cell-based
Settings: human
Procedure, shortened: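 Values for tubulin, mitochondrial-mass and membrane-permeability phenotypes are per cents of cells with healthy nuclei. These cells were identified by CellPathfinder machine-learning gating of live cells that had been stained at seeding with Hoechst33342, BioTracker Green Microtubule Cytoskeleton Dye, MitoTracker Red and Annexin V Alexa Fluor 680 and imaged on a CQ1 microscope at 37°C and 5% CO2 after compound addition. The gating first set Hoechst high-intensity objects apart from normal cells, then split normal cells into healthy, pyknosed or fragmented nuclei, and pyknosed cells into mitotic or apoptotic.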

[1] = 12 h, 1 µM, compound concentration 1 uM, replicate 1
[2] = 12 h, 1 µM, compound concentration 1 uM, replicate 2
[3] = 12 h, 10 µM, compound concentration 10 uM, replicate 1
[4] = 12 h, 10 µM, compound concentration 10 uM, replicate 2
[5] = 24 h, 1 µM, compound concentration 1 uM, replicate 1
[6] = 24 h, 1 µM, compound concentration 1 uM, replicate 2
[7] = 24 h, 10 µM, compound concentration 10 uM, replicate 1
[8] = 24 h, 10 µM, compound concentration 10 uM, replicate 2
[9] = 48 h, 1 µM, compound concentration 1 uM, replicate 1
[10] = 48 h, 1 µM, compound concentration 1 uM, replicate 2
[11] = 48 h, 10 µM, compound concentration 10 uM, replicate 1
[12] = 48 h, 10 µM, compound concentration 10 uM, replicate 2

CN(C)CCCc1cc(C(=O)Nc2ccc(-c3ccncc3)cc2)ccc1O.Cl.Cl
Population Apoptotic (%) [1]: 27%
Population Fragmented Nuclei (%) [1]: 5%
Population Healthy Nuclei (%) [1]: 79%
Population Hoechst High Intensity Objects (%) [1]: 9%
Population Membrane Permeable-Phenotype (%) [1]: 0%
Population Mitochondria Different-Phenotype (%) [1]: 48%
Population Mitotic Cells (%) [1]: 72%
Population Normal (%) [1]: 90%
Population Pyknosed Nuclei (%) [1]: 14%
Population Tubulin-Different-Phenotype (%) [1]: 37%
Total Cell Count [1]: 358
Population Apoptotic (%) [2]: 37%
Population Healthy Nuclei (%) [2]: 82%
Population Hoechst High Intensity Objects (%) [2]: 8%
Population Mitochondria Different-Phenotype (%) [2]: 58%
Population Mitotic Cells (%) [2]: 62%
Population Normal (%) [2]: 91%
Population Pyknosed Nuclei (%) [2]: 11%
Population Tubulin-Different-Phenotype (%) [2]: 14%
Total Cell Count [2]: 367
Population Apoptotic (%) [3]: 31%
Population Fragmented Nuclei (%) [3]: 10%
Population Healthy Nuclei (%) [3]: 81%
Population Hoechst High Intensity Objects (%) [3]: 6%
Population Membrane Permeable-Phenotype (%) [3]: 0%
Population Mitochondria Different-Phenotype (%) [3]: 49%
Population Mitotic Cells (%) [3]: 68%
Population Normal (%) [3]: 93%
Population Pyknosed Nuclei (%) [3]: 7%
Population Tubulin-Different-Phenotype (%) [3]: 33%
Total Cell Count [3]: 460
Population Apoptotic (%) [4]: 60%
Population Fragmented Nuclei (%) [4]: 11%
Population Healthy Nuclei (%) [4]: 77%
Population Hoechst High Intensity Objects (%) [4]: 9%
Population Membrane Permeable-Phenotype (%) [4]: 2%
Population Mitochondria Different-Phenotype (%) [4]: 63%
Population Mitotic Cells (%) [4]: 39%
Population Normal (%) [4]: 90%
Population Pyknosed Nuclei (%) [4]: 11%
Total Cell Count [4]: 391
Population Apoptotic (%) [5]: 25%
Population Fragmented Nuclei (%) [5]: 11%
Population Healthy Nuclei (%) [5]: 78%
Population Hoechst High Intensity Objects (%) [5]: 5%
Population Membrane Permeable-Phenotype (%) [5]: 1%
Population Mitochondria Different-Phenotype (%) [5]: 26%
Population Mitotic Cells (%) [5]: 74%
Population Normal (%) [5]: 94%
Population Pyknosed Nuclei (%) [5]: 10%
Population Tubulin-Different-Phenotype (%) [5]: 21%
Total Cell Count [5]: 542
Population Fragmented Nuclei (%) [6]: 9%
Population Healthy Nuclei (%) [6]: 83%
Population Membrane Permeable-Phenotype (%) [6]: 0%
Population Mitochondria Different-Phenotype (%) [6]: 32%
Population Mitotic Cells (%) [6]: 75%
Population Pyknosed Nuclei (%) [6]: 6%
Population Tubulin-Different-Phenotype (%) [6]: 9%
Total Cell Count [6]: 486
Population Apoptotic (%) [7]: 32%
Population Fragmented Nuclei (%) [7]: 12%
Population Healthy Nuclei (%) [7]: 77%
Population Hoechst High Intensity Objects (%) [7]: 5%
Population Membrane Permeable-Phenotype (%) [7]: 0%
Population Mitochondria Different-Phenotype (%) [7]: 38%
Population Mitotic Cells (%) [7]: 67%
Population Normal (%) [7]: 94%
Population Pyknosed Nuclei (%) [7]: 9%
Population Tubulin-Different-Phenotype (%) [7]: 23%
Total Cell Count [7]: 588
Population Apoptotic (%) [8]: 47%
Population Fragmented Nuclei (%) [8]: 15%
Population Healthy Nuclei (%) [8]: 74%
Population Hoechst High Intensity Objects (%) [8]: 15%
Population Mitochondria Different-Phenotype (%) [8]: 48%
Population Mitotic Cells (%) [8]: 52%
Population Normal (%) [8]: 84%
Population Tubulin-Different-Phenotype (%) [8]: 19%
Total Cell Count [8]: 505
Population Apoptotic (%) [9]: 23%
Population Fragmented Nuclei (%) [9]: 11%
Population Healthy Nuclei (%) [9]: 81%
Population Hoechst High Intensity Objects (%) [9]: 2%
Population Membrane Permeable-Phenotype (%) [9]: 2%
Population Mitochondria Different-Phenotype (%) [9]: 19%
Population Mitotic Cells (%) [9]: 76%
Population Normal (%) [9]: 97%
Population Pyknosed Nuclei (%) [9]: 6%
Population Tubulin-Different-Phenotype (%) [9]: 14%
Total Cell Count [9]: 814
Population Apoptotic (%) [10]: 21%
Population Fragmented Nuclei (%) [10]: 16%
Population Healthy Nuclei (%) [10]: 75%
Population Hoechst High Intensity Objects (%) [10]: 5%
Population Membrane Permeable-Phenotype (%) [10]: 1%
Population Mitochondria Different-Phenotype (%) [10]: 24%
Population Mitotic Cells (%) [10]: 78%
Population Normal (%) [10]: 94%
Population Pyknosed Nuclei (%) [10]: 8%
Population Tubulin-Different-Phenotype (%) [10]: 13%
Total Cell Count [10]: 596
Population Apoptotic (%) [11]: 29%
Population Fragmented Nuclei (%) [11]: 17%
Population Healthy Nuclei (%) [11]: 75%
Population Hoechst High Intensity Objects (%) [11]: 5%
Population Membrane Permeable-Phenotype (%) [11]: 1%
Population Mitochondria Different-Phenotype (%) [11]: 21%
Population Mitotic Cells (%) [11]: 70%
Population Normal (%) [11]: 94%
Population Pyknosed Nuclei (%) [11]: 6%
Population Tubulin-Different-Phenotype (%) [11]: 13%
Total Cell Count [11]: 883
Population Apoptotic (%) [12]: 58%
Population Fragmented Nuclei (%) [12]: 15%
Population Healthy Nuclei (%) [12]: 76%
Population Hoechst High Intensity Objects (%) [12]: 11%
Population Membrane Permeable-Phenotype (%) [12]: 0%
Population Mitochondria Different-Phenotype (%) [12]: 35%
Population Mitotic Cells (%) [12]: 41%
Population Normal (%) [12]: 88%
Population Pyknosed Nuclei (%) [12]: 7%
Population Tubulin-Different-Phenotype (%) [12]: 20%
Total Cell Count [12]: 641
